Measurements reported in ChEMBL document CHEMBL3627702, “Navigating CYP1A Induction and Arylhydrocarbon Receptor Agonism in Drug Discovery. A Case History with S1P1 Agonists” (J Med Chem, 2015).

Assays:
Rattus norvegicus [1] = assay: Induction of Nqo1 gene expression in po dosed rat hepatic microsomes administered po QD for 7 days; format: organism-based, Liver; conditions: 168 h
In short: (§1)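 Rats dosed orally once daily for 7 days at 30–300 mg/kg/day, depending on compound. Hepatic AhR-panel gene mRNA (Cyp1a, Nqo1, Ephx1) measured and expressed as fold induction versus control animals.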

CYP1A1 [2] = assay: Induction of CYP1A1 gene expression in rat hepatic microsomes at 30 to 100 mg/kg, po QD for 7 days; format: ADME, organism-based, Liver; conditions: read-out: FC
CYP1A2 [3] = assay: Induction of CYP1A2 mRNA expression in rat hepatocytes at 10 uM by Taqman analysis relative to control; format: ADME, cell-based, Hepatocyte; conditions: read-out: FC
Rattus norvegicus [4] = assay: Induction of Nqo1 gene expression in rat hepatic microsomes at 30 to 100 mg/kg, po QD for 7 days; format: organism-based, Liver; conditions: 168 h
CYP1A2 [5] = biological target: T1, CYP1A2 (Homo sapiens, UniProt P05177); assay: Induction of CYP1A2-mediated 7-ethoxyresorufin O-deethylase activity in human hepatocytes at 5 uM after 10 mins by fluorescence assay relative to control; format: ADME, cell-based, Hepatocyte; conditions: probe 7-ethoxyresorufin, read-out: FC
T1 sequence (P05177 whole entry): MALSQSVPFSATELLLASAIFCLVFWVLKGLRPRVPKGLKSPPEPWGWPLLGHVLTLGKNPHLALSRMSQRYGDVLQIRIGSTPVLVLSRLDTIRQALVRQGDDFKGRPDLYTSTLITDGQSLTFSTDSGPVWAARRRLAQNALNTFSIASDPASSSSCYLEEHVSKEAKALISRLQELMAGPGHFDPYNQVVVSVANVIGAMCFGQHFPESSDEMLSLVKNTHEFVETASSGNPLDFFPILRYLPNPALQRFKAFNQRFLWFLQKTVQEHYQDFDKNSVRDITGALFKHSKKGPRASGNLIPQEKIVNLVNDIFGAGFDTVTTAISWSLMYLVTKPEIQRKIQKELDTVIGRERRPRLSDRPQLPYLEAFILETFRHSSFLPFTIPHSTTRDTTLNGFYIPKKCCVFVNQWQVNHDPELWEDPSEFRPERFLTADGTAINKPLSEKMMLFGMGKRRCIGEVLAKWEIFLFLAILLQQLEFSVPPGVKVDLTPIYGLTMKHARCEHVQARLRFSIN
In short: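 Human hepatocytes were treated for 48 h (re-dosed at 24 h), washed, then incubated with 0.5 μM ethoxyresorufin in serum-free medium for 10 min at 37 °C. Resorufin fluorescence read at Ex 530/Em 590 nm. Rate in fluorescence units/min expressed as fold over solvent control.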

CYP1A2 [6] = assay: Induction of CYP1A2 mRNA expression in rat hepatic microsomes at 30 mg/kg, po QD for 7 days relative to control; format: ADME, organism-based, Liver; conditions: read-out: FC
In short: (§2)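 Male rats dosed orally once daily for 7 days. Hepatic mRNA measured by Taqman and expressed as fold induction versus control animals.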

CYP1A1 [7] = assay: Induction of CYP1A1 mRNA expression in rat hepatic microsomes at 30 mg/kg, po QD for 7 days relative to control; format: ADME, organism-based, Liver; conditions: read-out: FC; in short: as §2
Cynomolgus monkey [8] = assay: Induction of CYP1A1 gene expression in cynomolgus monkey liver at 30 mg/kg, po QD for 7 days by Taqman analysis; format: ADME, organism-based, Macaca fascicularis; conditions: in vivo, 168 h
In short: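 Cynomolgus monkeys were dosed orally at 30 mg/kg daily. Hepatic CYP1A1 mRNA from treated livers was measured by Taqman and compared with vehicle-control animals.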

Rattus norvegicus [9] = assay: Induction of Ephx1 gene expression in rat hepatic microsomes at 30 to 100 mg/kg, po QD for 7 days; format: organism-based, Liver; conditions: 168 h
Rattus norvegicus [10] = assay: Induction of CYP1A1 gene expression in po dosed rat hepatic microsomes administered po QD for 7 days; format: ADME, organism-based, Liver; conditions: 168 h
In short: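 Rats received oral doses daily for 7 days: 30 and 100 mg/kg, or 30, 100 and 300 mg/kg, depending on compound. Hepatic CYP1A1 mRNA was expressed as fold induction versus control animals.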

Rattus norvegicus [11] = assay: Induction of CYP1A2 gene expression in rat hepatic microsomes at 30 to 100 mg/kg, po QD for 7 days; format: ADME, organism-based, Liver; conditions: 168 h
CYP1A2 [12] = assay: Induction of CYP1A2 mRNA expression in human hepatocytes at 10 uM relative to control; format: ADME, cell-based, Hepatocyte; conditions: read-out: FC
Rattus norvegicus [13] = assay: Induction of Ephx1 gene expression in po dosed rat hepatic microsomes administered po QD for 7 days; format: organism-based, Liver; conditions: 168 h; in short: as §1
[14] = Intrinsic clearance in cynomolgus monkey liver microsomes by LC-MS/MS analysis; format: ADME, Macaca fascicularis
In short: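 Liver microsomes were prepared from control and treated cynomolgus monkeys by differential centrifugation (10 000g, then 105 000g). Compound incubated at 37 °C in 50 mM potassium phosphate pH 7.4 with an NADPH-generating system. Samples taken at 0–30 min, quenched with solvent containing internal standard, and analysed by LC–MS/MS to derive intrinsic clearance.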

CYP1A1 [15] = assay: Induction of CYP1A1 mRNA expression in rat hepatocytes at 10 uM by Taqman analysis relative to control; format: ADME, cell-based, Hepatocyte; conditions: read-out: FC
Rattus norvegicus [16] = assay: Induction of CYP1A2 gene expression in po dosed rat hepatic microsomes administered po QD for 7 days; format: ADME, organism-based, Liver; conditions: 168 h; in short: as §1
Cynomolgus monkey [17] = assay: Induction of CYP1A2 gene expression in cynomolgus monkey liver at 30 mg/kg, po QD for 7 days by Taqman analysis; format: ADME, organism-based, Macaca fascicularis; conditions: in vivo, 168 h
In short: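 Cynomolgus monkeys dosed orally at 30 mg/kg daily for 7 days. Liver CYP1A2 mRNA measured by Taqman analysis in treated animals versus vehicle-control animals.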

[18] = AUC in Sprague-Dawley rat at 30 mg/kg, po QD measured on day 1; format: ADME, organism-based; conditions: in vivo
In short: (§3)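 Male CD rats (226−325 g), n = 3, given the compound once daily by oral gavage for 4 days. Vehicle was 1% (w/v) methylcellulose aq suspension at 3−6 mg/mL, dosed at 5 mL/kg (target 15−30 mg/kg). Tail vein blood was taken on days 1 and 4 up to 24 h postdose. Blood was diluted 1:1 with water, extracted by acetonitrile protein precipitation and analysed by LC−MS/MS against calibration standards in diluted blood.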

CYP1A1 [19] = assay: Induction of CYP1A1 mRNA expression in Sprague-Dawley rat hepatic microsomes at 30 mg/kg, po QD for 4 days relative to control; format: ADME, organism-based, Liver; conditions: read-out: FC
In short: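 Male CD rats (226–325 g, n = 3) were dosed by oral gavage once daily for 4 days as a 1% w/v aqueous methylcellulose suspension (3–6 mg/mL, 5 mL/kg). At the end of the study, a left lateral liver lobe section was placed in RNALater and homogenised in TRIzol. RNA was purified, DNase-treated and converted to cDNA, and Cyp1a1 was read on low-density TaqMan arrays.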

[20] = biological target: Sphingosine 1-phosphate receptor 3 (Homo sapiens, UniProt Q99500); assay: Agonist activity at S1P3 receptor (unknown origin) expressed in RBL membranes assessed as GTPgammaS binding after 3 hrs; format: functional, cell membranes
In short: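 Membranes from S1P3-expressing RBL cells were sucrose-gradient purified, used at 0.44 μg/well and coupled to WGA-coated SPA beads. Buffer was 20 mM HEPES, 10 mM MgCl2, 100 mM NaCl, pH 7.4, with 2 μg/well saponin. Precoupling was 30 min on ice. GDP was present at 5 μM final.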

[21] = Cmax in Sprague-Dawley rat at 30 mg/kg, po QD measured on day 4; format: ADME, organism-based; parameters: dose 30 mg/kg, route oral; conditions: in vivo; in short: as §3
[22] = biological target: Sphingosine 1-phosphate receptor 1 (Homo sapiens, UniProt P21453); assay: Agonist activity at S1P1 receptor (unknown origin) expressed in CHO-K1 cells assessed as beta-arrestin recruitment after 60 mins by chemiluminescence assay; format: cell-based; conditions: in the assay text read “after 90 mins” for “after 60 mins”
In short: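 PathHunter CHO-K1 cells stably express S1P1 and β-arrestin 2 fused to complementing β-galactosidase fragments. Cells in pH 7.4 HEPES/NaHCO3 buffer with 0.1% pluronic and 0.1% BSA were added to DMSO compound plates at 1 × 10^4 cells/well. Incubation was 90 min at 37 °C/5% CO2, then 15 min at room temperature. Galacton Star/Emerald II detection mix was added for 60 min at room temperature, and luminescence was read.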

[23] = Intrinsic clearance in dog hepatocytes by LC-MS/MS analysis; conditions: read-out: CLH
[24] = Volume of distribution at steady state in CD rat at 1 mg/kg, iv; format: ADME, organism-based; conditions: in vivo, read-out: Vdss
In short: (§4)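 Male CD rats cannulated in the femoral and jugular veins, n = 3, crossover design. Day 1: 1 h iv infusion at 1 mg/kg (0.2 mg/mL in ≤5% DMSO/≥95% 10% Kleptose in saline, 5 mL/kg/h). Day 2: oral gavage at 3 mg/kg (0.6 mg/mL in 1% methylcellulose, 5 mL/kg). Blood assayed by LC–MS/MS after acetonitrile precipitation.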

CYP1A2 [25] = assay: Induction of CYP1A2 mRNA expression in Sprague-Dawley rat hepatic microsomes at 30 mg/kg, po QD for 4 days relative to control; format: ADME, organism-based, Liver; conditions: read-out: FC
[26] = Half life in CD rat at 1 mg/kg, iv; format: ADME, organism-based; conditions: in vivo
In short: (§5)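 Male CD rats carried femoral vein (dosing) and jugular vein (sampling) cannulae and recovered at least 2 days. They received a 1 h iv infusion at 5 mL kg−1 h−1, target 1 mg/kg, at 0.2 mg/mL in DMSO/10% Kleptose in saline (≤5%:≥95%). pH was adjusted to 8.0 if needed and the solution filtered. Definitive studies used n = 3 in crossover; others used single animals.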

[27] = AUC in Sprague-Dawley rat at 30 mg/kg, po QD measured on day 4; format: ADME, organism-based; conditions: in vivo; in short: as §3
Rattus norvegicus [28] = assay: Dose normalized AUC in Sprague-Dawley rat at 30 mg/kg, po QD measured on day 4; format: ADME, organism-based; conditions: in vivo; in short: as §3
[29] = Intrinsic clearance in human hepatocytes by LC-MS/MS analysis; conditions: read-out: CLH
[30] = Blood clearance in CD rat at 1 mg/kg, iv; format: ADME, organism-based; in short: as §5
[31] = Oral bioavailability in CD rat at 3 mg/kg; format: ADME, organism-based; conditions: in vivo; in short: as §4
[32] = Intrinsic clearance in rat hepatocytes by LC-MS/MS analysis; conditions: read-out: CLH
[33] = Lipophilicity, log D of the compound at pH 7.4; format: physicochemical; conditions: buffer
[34] = Dissociation constant, pKa of the compound; format: physicochemical
[35] = Cmax in Sprague-Dawley rat at 30 mg/kg, po QD measured on day 1; format: ADME, organism-based; parameters: dose 30 mg/kg, route oral; conditions: in vivo; in short: as §3
Rattus norvegicus [36] = assay: Dose normalized AUC in Sprague-Dawley rat at 30 mg/kg, po QD measured on day 1; format: ADME, organism-based; conditions: in vivo; in short: as §3

Sphingosine 1-phosphate receptor 3, sequence (Q99500 whole entry): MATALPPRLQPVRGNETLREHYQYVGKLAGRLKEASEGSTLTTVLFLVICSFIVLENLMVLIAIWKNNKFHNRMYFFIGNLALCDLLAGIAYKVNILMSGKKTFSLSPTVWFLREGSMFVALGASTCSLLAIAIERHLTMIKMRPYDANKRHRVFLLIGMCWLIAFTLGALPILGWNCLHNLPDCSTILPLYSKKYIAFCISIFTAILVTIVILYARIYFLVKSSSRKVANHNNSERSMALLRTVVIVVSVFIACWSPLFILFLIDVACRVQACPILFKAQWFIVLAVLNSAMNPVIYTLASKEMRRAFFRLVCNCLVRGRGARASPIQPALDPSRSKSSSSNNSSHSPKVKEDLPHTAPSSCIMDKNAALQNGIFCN
Sphingosine 1-phosphate receptor 1, sequence (P21453 whole entry, the tested form may be a part): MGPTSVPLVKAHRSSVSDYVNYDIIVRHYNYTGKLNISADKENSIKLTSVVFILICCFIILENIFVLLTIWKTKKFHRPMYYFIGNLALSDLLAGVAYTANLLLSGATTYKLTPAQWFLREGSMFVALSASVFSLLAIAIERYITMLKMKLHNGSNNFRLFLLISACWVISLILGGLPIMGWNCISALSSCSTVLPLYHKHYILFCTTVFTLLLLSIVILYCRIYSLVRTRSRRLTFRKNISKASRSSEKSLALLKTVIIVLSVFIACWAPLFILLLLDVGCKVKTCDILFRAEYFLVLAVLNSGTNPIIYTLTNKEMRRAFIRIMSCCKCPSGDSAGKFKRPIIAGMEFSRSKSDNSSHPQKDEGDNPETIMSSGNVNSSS

Structure (SMILES): CC(C)Oc1ccc(-c2nc(-c3cccc4c3cnn4CCC(=O)O)no2)cc1Cl
- Activity (Rattus norvegicus [1]): Dose-dependent effect
- fold induction at 168 h (CYP1A1 [2]): 10000
- fold induction at 10 µM (CYP1A2 [3]): < 1
- Activity (Rattus norvegicus [4]): Toxic
- fold induction at 10 min, 5 µM (CYP1A2 [5]): 7.7
- fold induction at 168 h (CYP1A2 [6]): 2
- fold induction at 168 h (CYP1A1 [7]): 35
- Activity (Cynomolgus monkey [8]): Toxic
- Activity (Rattus norvegicus [9]): Toxic
- Activity (Rattus norvegicus [10]): Dose-dependent effect
- Activity (Rattus norvegicus [11]): Toxic
- fold induction at 10 µM (CYP1A2 [12]): 45
- Activity (Rattus norvegicus [13]): Dose-dependent effect
- CLint scaled [14]: 11 mL/min/g
- fold induction at 10 µM (CYP1A1 [15]): < 1
- Activity (Rattus norvegicus [16]): Dose-dependent effect
- Activity (Cynomolgus monkey [17]): Toxic

Structure (SMILES): Cc1c(-c2noc(-c3ccc(OC(C)C)c(C#N)c3)n2)ccc2c1CCN(C[C@@H](O)CO)C2
- AUC [18]: 7310 ng·h/mL
- fold induction at 96 h (CYP1A1 [19]): 62
- EC50 [20]: > 31600 nM
- Cmax [21]: 710 ng/mL
- EC50 [22]: 7.94 nM
- CLint scaled [23]: 7.1 mL/min/kg
- Vd [24]: 6.6 L/kg
- fold induction at 96 h (CYP1A2 [25]): 4.6
- half-life [26]: 1.7 h
- AUC [27]: 7000 ng·h/mL
- AUC/dose (Rattus norvegicus [28]): 15 kg·min/L
- CLint scaled [29]: < 0.85 mL/min/kg
- clearance [30]: 53 mL/min/kg
- bioavailability [31]: 56%
- CLint scaled [32]: 2.1 mL/min/kg
- logD [33]: 2.16
- pKa [34]: 7.7
- Cmax [35]: 720 ng/mL
- AUC/dose (Rattus norvegicus [36]): 15 kg·min/L
